Assay results: ChEMBL document CHEMBL1141208, “Synthesis and biological evaluation of methoxylated analogs of the newer generation taxoids IDN5109 and IDN5390” (Bioorg Med Chem Lett, 2005)

Assays:
MCF7-DOX = test: Cytotoxic potency in doxorubicin resistant MCF7 cell line after 72 hr exposure by SRB test; assay type: functional, cell-based; conditions: Homo sapiens
Method in brief: (§1)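 Monolayers grown in RPMI-1640 with 5% FCS, 5% NuSerum IV, 20 mM Hepes, 2 mM L-glutamine, 37 °C, 5% CO2. 800–1500 cells/well attached 15–18 h, then given 10 concentrations over a 5-log range (DMSO stock diluted in RPMI/10 mM Hepes) for 72 h. Cells TCA-fixed, sulforhodamine B stained, OD 570 nm. IC50 from Sigmoid-Emax nonlinear regression; means of ≥3 independent experiments ± SE.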

[1] = Resistance index (IC50 of MCF7 resistant cell line/IC50 of MCF7 sensitive cell line); assay type: functional, Homo sapiens
MCF7 = test: Cytotoxic potency in MCF7 human mammary carcinoma cell line after 72 hr exposure by SRB test; assay type: functional, cell-based; conditions: MCF7, 72 h; method in brief: as §1

For COc1cccc(C(=O)O[C@H]2[C@H]([C@]3(OC(C)=O)CO[C@@H]3CCO)/C(C)=C(/O)C(=O)C3=C(C)[C@@H](OC(=O)[C@H](O)[C@H](CC(C)C)NC(=O)OC(C)(C)C)[C@@H]4OC(=O)O[C@]42C3(C)C)c1, which IC50 (MCF7-DOX) is on record?
Its IC50 is 120 nM.

What about the “Ratio IC50” value [1] of the same molecule?
The value was 240.

And the IC50 (MCF7)?
Its IC50 is 0.5 nM.

Which IC50 (MCF7-DOX) does the source give for CC(=O)O[C@H]1C(=O)[C@@]2(C)[C@H]([C@H](OC(=O)c3ccccc3)[C@]3(O)C[C@H](OC(=O)[C@H](O)[C@@H](NC(=O)c4ccccc4)c4ccccc4)C(C)=C1C3(C)C)[C@]1(OC(C)=O)CO[C@@H]1C[C@@H]2O [PACLITAXEL] here?
The IC50 was 585 nM.

And the “Ratio IC50” value [1]?
The value was 975.

What about the IC50 (MCF7) of the same molecule?
The IC50 was 0.6 nM.

Which results are given for CC(=O)O[C@@]1([C@@H]2/C(C)=C(/O)C(=O)C3=C(C)[C@@H](OC(=O)[C@H](O)[C@H](CC(C)C)NC(=O)OC(C)(C)C)C[C@@](O)([C@H]2OC(=O)c2ccccc2)C3(C)C)CO[C@@H]1CCO?
IC50 (MCF7-DOX): 1040 nM; Ratio IC50 [1]: 93; IC50 (MCF7): 11.2 nM

For COc1cccc(C(=O)O[C@H]2[C@@H]3[C@]4(OC(C)=O)CO[C@@H]4C[C@H](O)[C@@]3(C)C(=O)[C@H](OC(C)=O)C3=C(C)[C@@H](OC(=O)[C@H](O)[C@H](CC(C)C)NC(=O)OC(C)(C)C)[C@@H]4OC(=O)O[C@]42C3(C)C)c1, which IC50 (MCF7-DOX) is on record?
Its IC50 is 4 nM.

And the “Ratio IC50” value [1]?
Its value is 17.

And the IC50 (MCF7)?
Its IC50 is 0.24 nM.

Which results are given for CC(=O)O[C@H]1C(=O)[C@@]2(C)[C@H]([C@H](OC(=O)c3ccccc3)[C@]34OC(=O)O[C@H]3[C@H](OC(=O)[C@H](O)[C@H](CC(C)C)NC(=O)OC(C)(C)C)C(C)=C1C4(C)C)[C@]1(OC(C)=O)CO[C@@H]1C[C@@H]2O [ORTATAXEL]?
IC50 (MCF7-DOX): 32 nM; Ratio IC50 [1]: 20; IC50 (MCF7): 1.6 nM
